Consider 20 compounds from ChEMBL document CHEMBL1128385, “Three-dimensional quantitative structure-activity relationships of somatostatin analogues. 1. Comparative molecular field analysis of growth hormone release-inhibiting potencies” (J Med Chem, 1995).

Where a SMILES comes first, the peptide text is derived from it. Bridges are numbered along the chain shown (N, C = ends). [ ]: non-standard residue; d: D form. Phe(4-NO2) = N[C@@H](Cc1ccc([N+](=O)[O-])cc1)C(=O)O; 2Nal = N[C@@H](Cc1ccc2ccccc2c1)C(=O)O

The species named for the experiment is Rattus norvegicus. Briefly: In vitro GH release inhibiting potency on anterior pitutaries from adult male rats, relative to somatostatin. It counts as functional. The gist of the method: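 Rat anterior pituitary cells (adult males, 200-250 g), trypsin/DNase dispersed, plated 2 × 10^5 cells/well, cultured 96 h at 37 °C in serum-supplemented DMEM. After washing, cells were pulsed 3 h at 37 °C with 1 nM GRF(1-29)NH2 ± graded analogue doses in medium 199/1% BSA, quadruplicate wells. Medium GH was measured by double-antibody RIA. Potency relative to somatostatin (=1.0) came from four-point assay (mean of ≥3 experiments) or IC50 comparison.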
As for `CC[C@@H]1NC(=O)C(CCCCN)NC(=O)[C@@H](Cc2c[nH]c3ccccc23)NC(=O)C(Cc2ccccc2)NC(=O)[C@@H]2CCCN2C(=O)C(Cc2ccccc2)NC1=O` (single isomer, unassigned), the GHI was determined as 1.25.

`CC(C)[C@H](NC(=O)[C@H](CCCCN)NC(=O)[C@@H](Cc1c[nH]c2ccccc12)NC(=O)[C@H](Cc1ccc(O)cc1)NC(=O)[C@H](Cc1ccc([N+](=O)[O-])cc1)NC(=O)[C@H](N)Cc1ccccc1)C(=O)N[C@@H](Cc1ccccc1)C(=O)N[C@H](C(N)=O)[C@@H](C)O` (H-[dF][Phe(4-NO2)]Y[dW]KVFT-NH2) yielded a GHI of 159.

`C[C@@H](O)[C@@H]1NC(=O)[C@H](CCCCN)NC(=O)[C@@H](Cc2c[nH]c3ccccc23)NC(=O)[C@H](Cc2ccc(N)cc2)NC(=O)[C@H](Cc2ccccc2)NC(=O)CCCCCCNC(=O)[C@H](Cc2ccccc2)NC1=O` (stereo in doubt) showed a GHI of 35.

In the case of `NCCCC[C@@H]1NC(=O)[C@@H](Cc2c[nH]c3ccccc23)NC(=O)[C@H](Cc2ccc(O)cc2)NC(=O)[C@@H](NC(=O)[C@H](N)Cc2ccccc2)CSSC[C@@H](C(=O)N[C@@H](Cc2ccc3ccccc3c2)C(N)=O)NC(=O)[C@H](CO)NC1=O`, the GHI was 0.03.

On to `CC(C)[C@@H]1NC(=O)C(CCCCN)NC(=O)[C@@H](Cc2c[nH]c3ccccc23)NC(=O)C(Cc2ccccc2)NC(=O)[C@@H]2CCCN2C(=O)C(Cc2ccccc2)NC1=O` (single isomer, unassigned), for which the GHI was determined as 0.29.

`CC[C@@H]1NC(=O)[C@H](CCCCN)NC(=O)C(Cc2c[nH]c3ccccc23)NC(=O)[C@H](Cc2ccc(O)cc2)NC(=O)[C@@H]2Cc3ccccc3CN2C(=O)[C@H](Cc2ccccc2)NC1=O` (single isomer, unassigned) displayed a GHI of 0.26.

Regarding `CC(C)[C@@H]1NC(=O)[C@H](CCCCN)NC(=O)[C@@H](Cc2c[nH]c3ccccc23)NC(=O)[C@H](Cc2ccc(O)cc2)NC(=O)[C@@H](NC(=O)[C@H](N)Cc2ccc3ccccc3c2)CSSC[C@@H](C(=O)N[C@H](C(=O)O)[C@@H](C)O)NC1=O`, the GHI amounted to 1.07.

Turning to `C[C@@H](O)[C@@H]1NC(=O)[C@H](CCCN=C(N)N)NC(=O)[C@@H](Cc2c[nH]c3ccccc23)NC(=O)[C@H](Cc2ccccc2)NC(=O)[C@H](Cc2ccccc2)NC(=O)CCCCCCNC(=O)[C@H](Cc2ccccc2)NC1=O` (stereo in doubt), the GHI was found to be 14.

`NCCCCC1NC(=O)[C@@H](Cc2c[nH]c3ccccc23)NC(=O)C(Cc2ccccc2)NC(=O)[C@H](Cc2ccccc2)NC(=O)CCCCCCNC(=O)C(Cc2ccccc2)NC(=O)C2(CCCC2)NC1=O` (single isomer, unassigned) yielded a GHI of 6.7.

`CC(C)[C@@H]1NC(=O)[C@H](CCCCN)NC(=O)[C@@H](Cc2c[nH]c3ccccc23)NC(=O)[C@H](Cc2ccc(O)cc2)NC(=O)[C@@H](NC(=O)[C@H](N)Cc2ccccc2)CSSC[C@@H](C(=O)N[C@@H](Cc2ccc3ccccc3c2)C(N)=O)NC1=O` (H-[dF]CY[dW]KVC[2Nal]-NH2; disulfide 2-7) came in with a GHI of 0.43.

Consider `CC(C)[C@@H]1NC(=O)[C@H](CCCCN)NC(=O)[C@@H](Cc2c[nH]c3ccccc23)NC(=O)[C@H](Cc2ccc(O)cc2)NC(=O)[C@H](NC(=O)[C@H](N)C(c2ccccc2)c2ccccc2)CSSC[C@@H](C(=O)N[C@@H](Cc2ccc3ccccc3c2)C(N)=O)NC1=O`, for which the GHI came to 0.91.

On to `CC(C)C1NC(=O)[C@H](CCCCN)NC(=O)C(Cc2c[nH]c3ccccc23)NC(=O)[C@H](Cc2ccc(O)cc2)NC(=O)C(C)N(C)C(=O)[C@H](Cc2ccccc2)NC1=O` (single isomer, unassigned), for which the GHI was found to be 0.02.

Compound `C[C@@H](O)[C@@H]1NC(=O)[C@H](CCCN)NC(=O)[C@@H](Cc2c[nH]c3ccccc23)NC(=O)[C@H](Cc2ccccc2)NC(=O)[C@H](Cc2ccccc2)NC(=O)CCCCCCNC(=O)[C@H](Cc2ccccc2)NC1=O` (stereo in doubt) yielded a GHI of 20.

In turn, `CC(C)[C@@H]1NC(=O)[C@H](CCCCN)NC(=O)[C@@H](Cc2c[nH]c3ccccc23)NC(=O)[C@H](Cc2ccc(O)cc2)NC(=O)[C@H](NC(=O)[C@H](N)Cc2ccccc2)CSSC[C@@H](C(=O)N[C@@H](Cc2ccc3ccccc3c2)C(=O)O)NC1=O` registered a GHI of 0.06.

`CN[C@H](C)C(=O)N[C@@H](Cc1ccc(O)cc1)C(=O)N[C@H](Cc1c[nH]c2ccccc12)C(=O)N[C@@H](CCCCN)C(=O)N[C@H](C(=O)N[C@@H](Cc1ccccc1)C(N)=O)C(C)C`: the GHI came out at 20000.

The compound `CC(C)[C@@H]1NC(=O)[C@H](CCCCN)NC(=O)[C@@H](Cc2c[nH]c3ccccc23)NC(=O)[C@H](Cc2c[nH]c3ccccc23)NC(=O)[C@H](NC(=O)[C@H](N)Cc2ccccc2)CSSC[C@@H](C(=O)N[C@@H](Cc2ccc3ccccc3c2)C(N)=O)NC1=O` came in with a GHI of 0.2.

As for `C[C@@H](O)[C@@H]1NC(=O)[C@H](CCCCN)NC(=O)[C@@H](Cc2c[nH]c3ccccc23)NC(=O)[C@H](Cc2ccccc2)NC(=O)[C@@H]2CSSC[C@H](NC1=O)C(=O)NCCCCCCC(=O)N2` (stereo in doubt), the GHI turned out to be 0.81.

As to `C[C@@H](O)[C@@H]1NC(=O)C(CCCCN)NC(=O)[C@@H](Cc2c[nH]c3ccccc23)NC(=O)C(Cc2ccccc2)NC(=O)[C@@H]2CCCN2C(=O)C(Cc2ccccc2)NC1=O` (single isomer, unassigned), the GHI turned out to be 0.59.

`CC(C)[C@H](NC(=O)[C@H](CCCCN)NC(=O)[C@@H](Cc1c[nH]c2ccccc12)NC(=O)[C@H](Cc1ccc(O)cc1)NC(=O)[C@H](Cc1ccc(Cl)cc1)NC(=O)[C@H](N)Cc1ccccc1)C(=O)N[C@@H](Cc1ccccc1)C(=O)N[C@H](C)C(N)=O`: the GHI is 4000.

The compound `NCCCCC1NC(=O)[C@@H](Cc2c[nH]c3ccccc23)NC(=O)C(Cc2ccccc2)NC(=O)[C@@H]2CCCN2C(=O)C(Cc2ccccc2)NC(=O)[C@H](CO)NC1=O` (single isomer, unassigned) had a GHI of 0.71.
